# Test results reported in ChEMBL document CHEMBL4325893, “Synthesis and antibacterial profiles of targeted triclosan derivatives” (2019).
# How the values were obtained:
# [1] = Antibacterial activity against Salmonella enterica subspecies enterica serotype Virchow NCTC 5742 after 18 hrs; type: functional, Salmonella enterica subsp. enterica serovar Virchow; conditions: NCTC 5742, 18 h
# In short: (§1)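 Broth microdilution in Nutrient Broth No. 2; stocks in ethanol diluted to 0.01–128 µg/ml (triclosan) or 0.25–256 µg/ml (glycosides). Overnight 37 °C NB2 cultures diluted 1 in 10^4 in saline and added to the dilutions. Incubation at 37 °C with agitation, OD read every 15 min; MIC is the lowest concentration preventing any OD rise after 18 h.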
# Escherichia coli [2] = assay: Antibacterial activity against Escherichia coli OCC 122 after 18 hrs; type: functional; conditions: OCC 122, 18 h; in short: as §1
# Escherichia coli [3] = assay: Antibacterial activity against Escherichia coli ATCC 35218 after 18 hrs; type: functional; conditions: ATCC 35218, 18 h; in short: as §1
# [4] = Antibacterial activity against Salmonella enterica subspecies enterica serotype Infantis OCC 2133 after 18 hrs; type: functional, Salmonella enterica subsp. enterica serovar Infantis; conditions: OCC 2133, 18 h; in short: as §1
# Enterococcus faecalis [5] = assay: Antibacterial activity against Enterococcus faecalis ATCC 29212 after 18 hrs; type: functional; conditions: ATCC 29212, 18 h; in short: as §1
# [6] = test system: Staphylococcus epidermidis; assay: Antibacterial activity against Staphylococcus epidermidis ATCC 14990 after 18 hrs; type: functional; conditions: ATCC 14990, 18 h; in short: as §1
# Aeromonas hydrophila = assay: Antibacterial activity against Aeromonas hydrophila OCC 778 after 18 hrs; type: functional; conditions: OCC 778, 18 h; in short: as §1
# Escherichia coli [7] = assay: Antibacterial activity against Escherichia coli ATCC 8739 after 18 hrs; type: functional; conditions: ATCC 8739, 18 h; in short: as §1
# Staphylococcus aureus [8] = assay: Antibacterial activity against Staphylococcus aureus ATCC 25923 after 18 hrs; type: functional; conditions: ATCC 25923, 18 h; in short: as §1
# [9] = Antibacterial activity against Salmonella enterica subspecies enterica serotype Poona NCTC 4840 after 18 hrs; type: functional, Salmonella enterica subsp. enterica serovar Poona; conditions: NCTC 4840, 18 h; in short: as §1
# Staphylococcus aureus [10] = assay: Antibacterial activity against Staphylococcus aureus OCC 104 after 18 hrs; type: functional; conditions: OCC 104, 18 h; in short: as §1
# Staphylococcus aureus [11] = assay: Antibacterial activity against Staphylococcus aureus ATCC 29213 after 18 hrs; type: functional; conditions: ATCC 29213, 18 h; in short: as §1
# Pseudomonas aeruginosa = assay: Antibacterial activity against Pseudomonas aeruginosa ATCC 27853 after 18 hrs; type: functional; conditions: ATCC 27853, 18 h; in short: as §1
# Escherichia coli [12] = assay: Antibacterial activity against Escherichia coli ATCC 11775 after 18 hrs; type: functional; in short: as §1
# Citrobacter freundii [13] = assay: Antibacterial activity against Citrobacter freundii OCC 851 after 18 hrs; type: functional; conditions: OCC 851, 18 h; in short: as §1
# [14] = Antibacterial activity against Salmonella enterica subspecies enterica serotype Pullorum OCC 273 after 18 hrs; type: functional, Salmonella enterica subsp. enterica serovar Pullorum; conditions: OCC 273, 18 h; in short: as §1
# Salmonella typhimurium = assay: Antibacterial activity against Salmonella enterica subspecies enterica serotype typhimurium ATCC 14028 after 18 hrs; type: functional, Salmonella enterica subsp. enterica serovar Typhimurium; conditions: ATCC 14028, 18 h; in short: as §1
# Streptococcus pneumoniae [15] = assay: Antibacterial activity against Streptococcus pneumoniae 6305 after 18 hrs; type: functional; conditions: Streptococcus pneumoniae, 6305, 18 h
# In short: (§2)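 Broth microdilution in Nutrient Broth No. 2. Ethanol stocks were diluted in broth to 0.01–128 µg/ml for triclosan and 0.25–256 µg/ml for glycosides. Overnight 37°C NB2 cultures were diluted 1 in 10^4 in saline and added to the wells. Plates were incubated at 37°C with OD read every 15 min after agitation. MIC was the lowest concentration giving no OD increase at 18 h.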
# [16] = Antibacterial activity against Salmonella enterica subspecies enterica serotype Nottingham NCTC 7832 after 18 hrs; type: functional, Salmonella enterica subsp. enterica serovar Nottingham; conditions: NCTC 7832, 18 h; in short: as §1
# Escherichia coli [17] = assay: Antibacterial activity against Escherichia coli NCTC 13216 after 18 hrs; type: functional; conditions: NCTC 13216, 18 h; in short: as §1
# [18] = Antibacterial activity against Salmonella enterica subspecies enterica serotype Arizonae OCC 706 after 18 hrs; type: functional, Salmonella enterica subsp. enterica serovar Arizonae; conditions: OCC 706, 18 h; in short: as §1
# Escherichia coli [19] = assay: Antibacterial activity against Escherichia coli ATCC 10536 after 18 hrs; type: functional; conditions: ATCC 10536, 18 h; in short: as §1
# Enterococcus faecium = assay: Antibacterial activity against Enterococcus faecium ATCC 19434 after 18 hrs; type: functional; conditions: ATCC 19434, 18 h; in short: as §1
# Hafnia alvei = assay: Antibacterial activity against Hafnia alvei 13337 after 18 hrs; type: functional; conditions: Hafnia alvei, 13337, 18 h; in short: as §1
# Salmonella enteritidis = assay: Antibacterial activity against Salmonella enterica subspecies enterica serotype Enteritidis 13076 after 18 hrs; type: functional, Salmonella enterica subsp. enterica serovar Enteritidis; conditions: Salmonella enterica, 13076, 18 h; in short: as §1
# Streptococcus agalactiae = assay: Antibacterial activity against Streptococcus agalactiae OCC 182 after 18 hrs; type: functional; conditions: OCC 182, 18 h; in short: as §2
# Bacillus cereus = assay: Antibacterial activity against Bacillus cereus ATCC 14579 after 18 hrs; type: functional; conditions: ATCC 14579, 18 h; in short: as §1
# [20] = test system: Staphylococcus epidermidis; assay: Antibacterial activity against Staphylococcus epidermidis 155 after 18 hrs; type: functional; conditions: Staphylococcus epidermidis, 155, 18 h; in short: as §1
# Streptococcus pneumoniae [21] = assay: Antibacterial activity against Streptococcus pneumoniae ATCC 49619 after 18 hrs; type: functional; conditions: ATCC 49619, 18 h; in short: as §2
# Proteus mirabilis = assay: Antibacterial activity against Proteus mirabilis ATCC 12453 after 18 hrs; type: functional; conditions: ATCC 12453, 18 h; in short: as §1
# Escherichia coli [22] = assay: Antibacterial activity against Escherichia coli 700728 after 18 hrs; type: functional; conditions: Escherichia coli, 700728, 18 h; in short: as §1
# Klebsiella aerogenes [23] = assay: Antibacterial activity against Enterobacter aerogenes ATCC 13048 after 18 hrs; type: functional; conditions: ATCC 13048, 18 h; in short: as §1
# [24] = Antibacterial activity against Enterobacter cloacae ATCC 13047 after 18 hrs; type: functional, Enterobacter cloacae subsp. cloacae; conditions: ATCC 13047, 18 h; in short: as §1
# Enterococcus faecalis [25] = assay: Antibacterial activity against Enterococcus faecalis ATCC 33186 after 18 hrs; type: functional; conditions: ATCC 33186, 18 h; in short: as §1
# Staphylococcus aureus [26] = assay: Antibacterial activity against Staphylococcus aureus OCC 106 after 18 hrs; type: functional; conditions: OCC 106, 18 h; in short: as §1
# [27] = test system: Salmonella enterica subsp. enterica serovar Abony; assay: Antibacterial activity against Salmonella enterica subspecies enterica serotype Abony NCTC 6017 after 18 hrs; type: functional; conditions: NCTC 6017, 18 h; in short: as §1
# Escherichia hermannii = assay: Antibacterial activity against Escherichia hermannii 33650 after 18 hrs; type: functional; conditions: Atlantibacter hermannii, 33650, 18 h; in short: as §1
# Streptococcus viridans = assay: Antibacterial activity against Streptococcus viridans OCC 234 after 18 hrs; type: functional; conditions: OCC 234, 18 h; in short: as §2
# Citrobacter freundii [28] = assay: Antibacterial activity against Citrobacter freundii 8090 after 18 hrs; type: functional; conditions: Citrobacter freundii, 8090, 18 h; in short: as §1
# Klebsiella aerogenes [29] = assay: Antibacterial activity against Klebsiella aerogenes NCTC 8167 after 18 hrs; type: functional; conditions: NCTC 8167, 18 h; in short: as §1
# [30] = test system: Staphylococcus saprophyticus; assay: Antibacterial activity against Staphylococcus saprophyticus ATCC 15305 after 18 hrs; type: functional; conditions: ATCC 15305, 18 h; in short: as §2
# Staphylococcus aureus [31] = assay: Antibacterial activity against Staphylococcus aureus ATCC 6538P after 18 hrs; type: functional; in short: as §1
# Klebsiella pneumoniae [32] = assay: Antibacterial activity against Klebsiella pneumoniae ATCC 10031 after 18 hrs; type: functional; conditions: ATCC 10031, 18 h; in short: as §1
# Proteus vulgaris = assay: Antibacterial activity against Proteus vulgaris OCC 195 after 18 hrs; type: functional; conditions: OCC 195, 18 h; in short: as §1
# Serratia marcescens = assay: Antibacterial activity against Serratia marcescens OCC 217 after 18 hrs; type: functional; conditions: OCC 217, 18 h; in short: as §1
# [33] = Antibacterial activity against Salmonella enterica subspecies enterica serotype Indiana OCC 597 after 18 hrs; type: functional, Salmonella enterica subsp. enterica serovar Indiana; conditions: OCC 597, 18 h; in short: as §1
# [34] = test system: Staphylococcus haemolyticus; assay: Antibacterial activity against Staphylococcus haemolyticus OCC 2223 after 18 hrs; type: functional; conditions: OCC 2223, 18 h; in short: as §2
# Klebsiella pneumoniae [35] = assay: Antibacterial activity against Klebsiella pneumoniae ATCC 13883 after 18 hrs; type: functional; conditions: ATCC 13883, 18 h; in short: as §1
# Cronobacter sakazakii = assay: Antibacterial activity against Cronobacter sakazakii 29544 after 18 hrs; type: functional; conditions: Cronobacter sakazakii, 29544, 18 h; in short: as §1
# Streptococcus pyogenes = assay: Antibacterial activity against Streptococcus pyogenes ATCC 19615 after 18 hrs; type: functional; conditions: ATCC 19615, 18 h; in short: as §2
# Staphylococcus aureus [36] = assay: Antibacterial activity against Staphylococcus aureus NCTC 13758 after 18 hrs; type: functional; conditions: NCTC 13758, 18 h; in short: as §1
# Staphylococcus aureus [37] = assay: Antibacterial activity against Staphylococcus aureus ATCC 6538 after 18 hrs; type: functional; conditions: ATCC 6538, 18 h; in short: as §1
# Escherichia coli [38] = assay: Antibacterial activity against Escherichia coli ATCC 25922 after 18 hrs; type: functional; conditions: ATCC 25922, 18 h; in short: as §1
# [39] = Antibacterial activity against Salmonella enterica subspecies enterica serotype Dublin OCC 627 after 18 hrs; type: functional, Salmonella enterica subsp. enterica serovar Dublin; conditions: OCC 627, 18 h; in short: as §1
# Staphylococcus aureus [40] = assay: Antibacterial activity against Staphylococcus aureus ATCC 9144 after 18 hrs; type: functional; conditions: ATCC 9144, 18 h; in short: as §1
# [41] = test system: Staphylococcus epidermidis; assay: Antibacterial activity against Staphylococcus epidermidis ATCC 12228 after 18 hrs; type: functional; conditions: ATCC 12228, 18 h; in short: as §1
# Bacillus subtilis = assay: Antibacterial activity against Bacillus subtilis NCTC 10073 after 18 hrs; type: functional; conditions: NCTC 10073, 18 h; in short: as §1
structure (smiles),measurement,setting,value
Oc1cc(Cl)ccc1Oc1ccc(Cl)cc1Cl [TRICLOSAN],MIC,[1],0.5 to 1 µg/mL
same,MIC,Escherichia coli [2],0.1 to 0.5 µg/mL
same,MIC,Escherichia coli [3],0.1 to 0.5 µg/mL
same,MIC,[4],0.5 to 1 µg/mL
same,MIC,Enterococcus faecalis [5],8 µg/mL
same,MIC,[6],0.01 µg/mL
same,MIC,Aeromonas hydrophila,8 µg/mL
same,MIC,Escherichia coli [7],0.1 to 0.5 µg/mL
same,MIC,Staphylococcus aureus [8],0.01 µg/mL
same,MIC,[9],0.5 to 1 µg/mL
same,MIC,Staphylococcus aureus [10],0.01 µg/mL
same,MIC,Staphylococcus aureus [11],0.01 µg/mL
same,MIC,Pseudomonas aeruginosa,32 µg/mL
same,MIC,Escherichia coli [12],0.1 to 0.5 µg/mL
same,MIC,Citrobacter freundii [13],0.5 µg/mL
same,MIC,[14],0.5 to 1 µg/mL
same,MIC,Salmonella typhimurium,0.5 to 1 µg/mL
same,MIC,Streptococcus pneumoniae [15],1 µg/mL
same,MIC,[16],0.5 to 1 µg/mL
same,MIC,Escherichia coli [17],0.1 to 0.5 µg/mL
same,MIC,[18],0.5 to 1 µg/mL
same,MIC,Escherichia coli [19],0.1 to 0.5 µg/mL
same,MIC,Enterococcus faecium,4 µg/mL
same,MIC,Hafnia alvei,0.1 µg/mL
same,MIC,Salmonella enteritidis,0.5 to 1 µg/mL
same,MIC,Streptococcus agalactiae,4 µg/mL
same,MIC,Bacillus cereus,2 µg/mL
same,MIC,[20],0.01 µg/mL
same,MIC,Streptococcus pneumoniae [21],1 µg/mL
same,MIC,Proteus mirabilis,0.5 µg/mL
same,MIC,Escherichia coli [22],0.1 to 0.5 µg/mL
same,MIC,Klebsiella aerogenes [23],0.5 µg/mL
same,MIC,[24],0.5 µg/mL
same,MIC,Enterococcus faecalis [25],8 µg/mL
same,MIC,Staphylococcus aureus [26],0.01 µg/mL
same,MIC,[27],0.5 to 1 µg/mL
same,MIC,Escherichia hermannii,0.5 µg/mL
same,MIC,Streptococcus viridans,4 µg/mL
same,MIC,Citrobacter freundii [28],0.5 µg/mL
same,MIC,Klebsiella aerogenes [29],0.5 µg/mL
same,MIC,[30],0.01 µg/mL
same,MIC,Staphylococcus aureus [31],0.01 µg/mL
same,MIC,Klebsiella pneumoniae [32],0.1 µg/mL
same,MIC,Proteus vulgaris,0.5 µg/mL
same,MIC,Serratia marcescens,64 µg/mL
same,MIC,[33],0.5 to 1 µg/mL
same,MIC,[34],0.01 µg/mL
same,MIC,Klebsiella pneumoniae [35],0.1 µg/mL
same,MIC,Cronobacter sakazakii,0.5 µg/mL
same,MIC,Streptococcus pyogenes,1 µg/mL
same,MIC,Staphylococcus aureus [36],0.01 µg/mL
same,MIC,Staphylococcus aureus [37],0.01 µg/mL
same,MIC,Escherichia coli [38],0.1 to 0.5 µg/mL
same,MIC,[39],0.5 to 1 µg/mL
same,MIC,Staphylococcus aureus [40],0.01 µg/mL
same,MIC,[41],0.01 µg/mL
same,MIC,Bacillus subtilis,1 µg/mL
